According to ChEMBL document CHEMBL1147076, “Antitumor activity of MLN8054, an orally active small-molecule inhibitor of Aurora A kinase” (Proc Natl Acad Sci U S A, 2007):

What was measured:
[1] = biological target: Ephrin type-A receptor 5 (Homo sapiens) (UniProt P54756); assay: Activity of human EphA5 kinase at 1 uM
How it was run: (§1)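 Single-point kinase profiling: each kinase in a 226-kinase panel tested with compound at 1 μM and ATP at 10 μM in every assay, run by an external screening service.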

[2] = biological target: Fibroblast growth factor receptor 4 (Homo sapiens) (UniProt P22455); assay: Activity of human FGFR4 kinase at 1 uM
[3] = biological target: Tyrosine-protein kinase Fgr (Homo sapiens) (UniProt P09769); assay: Activity of human FGR kinase at 1 uM; how it was run: as §1
Chain of Tyrosine-protein kinase Fgr (Homo sapiens) (P09769 2-529 limits assumed): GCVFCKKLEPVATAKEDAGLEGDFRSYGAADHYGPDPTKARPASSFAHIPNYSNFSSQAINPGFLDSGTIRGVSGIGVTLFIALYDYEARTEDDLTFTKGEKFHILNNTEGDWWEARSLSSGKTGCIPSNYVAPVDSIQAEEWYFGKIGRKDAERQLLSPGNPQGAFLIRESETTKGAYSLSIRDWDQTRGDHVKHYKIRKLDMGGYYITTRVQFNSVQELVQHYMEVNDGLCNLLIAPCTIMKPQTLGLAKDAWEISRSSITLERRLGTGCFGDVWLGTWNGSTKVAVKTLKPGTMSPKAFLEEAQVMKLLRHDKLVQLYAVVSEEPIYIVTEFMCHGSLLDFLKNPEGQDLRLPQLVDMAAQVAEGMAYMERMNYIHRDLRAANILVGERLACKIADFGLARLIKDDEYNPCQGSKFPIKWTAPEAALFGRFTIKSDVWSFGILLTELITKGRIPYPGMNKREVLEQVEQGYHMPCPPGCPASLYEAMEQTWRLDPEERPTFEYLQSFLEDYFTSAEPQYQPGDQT

[4] = biological target: G protein-coupled receptor kinase 6 (Homo sapiens) (UniProt P43250); assay: Activity of human GRK6 kinase at 1 uM
[5] = biological target: Insulin-like growth factor 1 receptor (Homo sapiens) (UniProt P08069); assay: Activity of human IGF1R kinase at 1 uM
[6] = biological target: Inhibitor of nuclear factor kappa-B kinase subunit alpha (Homo sapiens) (UniProt O15111); assay: Activity of human IKKalpha kinase at 1 uM; how it was run: as §1
[7] = biological target: Tyrosine-protein kinase JAK3 (Homo sapiens) (UniProt P52333); assay: Activity of human JAK3 kinase at 1 uM
Chain of Tyrosine-protein kinase JAK3 (Homo sapiens) (P52333 whole entry): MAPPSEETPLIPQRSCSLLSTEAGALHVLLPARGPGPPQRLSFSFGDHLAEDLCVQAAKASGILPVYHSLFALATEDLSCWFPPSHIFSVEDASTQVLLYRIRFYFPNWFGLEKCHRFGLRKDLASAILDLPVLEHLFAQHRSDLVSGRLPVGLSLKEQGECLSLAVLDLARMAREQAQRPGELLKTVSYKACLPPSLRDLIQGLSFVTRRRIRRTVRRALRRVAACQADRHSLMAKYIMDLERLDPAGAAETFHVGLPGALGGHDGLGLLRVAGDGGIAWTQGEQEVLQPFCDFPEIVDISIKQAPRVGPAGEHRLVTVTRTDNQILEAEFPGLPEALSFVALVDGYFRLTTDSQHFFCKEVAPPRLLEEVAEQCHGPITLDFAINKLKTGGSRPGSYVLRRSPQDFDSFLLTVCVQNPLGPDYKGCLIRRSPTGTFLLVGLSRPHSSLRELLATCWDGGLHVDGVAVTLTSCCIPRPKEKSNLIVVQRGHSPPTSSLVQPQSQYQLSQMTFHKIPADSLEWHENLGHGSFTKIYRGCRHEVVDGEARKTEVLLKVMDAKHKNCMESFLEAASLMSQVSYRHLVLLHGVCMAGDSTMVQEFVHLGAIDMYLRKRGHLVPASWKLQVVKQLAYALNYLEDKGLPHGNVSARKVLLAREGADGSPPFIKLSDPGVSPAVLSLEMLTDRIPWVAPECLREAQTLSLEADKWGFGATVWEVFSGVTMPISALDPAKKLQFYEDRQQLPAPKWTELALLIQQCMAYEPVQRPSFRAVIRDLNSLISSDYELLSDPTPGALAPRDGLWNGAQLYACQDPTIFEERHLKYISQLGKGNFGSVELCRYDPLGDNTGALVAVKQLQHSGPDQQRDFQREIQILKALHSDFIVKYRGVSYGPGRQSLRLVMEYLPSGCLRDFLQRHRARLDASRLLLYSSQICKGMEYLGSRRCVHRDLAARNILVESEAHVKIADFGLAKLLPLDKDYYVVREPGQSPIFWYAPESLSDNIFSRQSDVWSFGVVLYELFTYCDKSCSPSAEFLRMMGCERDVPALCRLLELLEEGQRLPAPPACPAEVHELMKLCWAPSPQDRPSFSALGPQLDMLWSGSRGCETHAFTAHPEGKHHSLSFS

[8] = biological target: Mitogen-activated protein kinase 8 (Homo sapiens) (UniProt P45983); assay: Activity of human JNK1-alpha-1 kinase at 1 uM; how it was run: as §1
Chain of Mitogen-activated protein kinase 8 (Homo sapiens) (P45983 whole entry): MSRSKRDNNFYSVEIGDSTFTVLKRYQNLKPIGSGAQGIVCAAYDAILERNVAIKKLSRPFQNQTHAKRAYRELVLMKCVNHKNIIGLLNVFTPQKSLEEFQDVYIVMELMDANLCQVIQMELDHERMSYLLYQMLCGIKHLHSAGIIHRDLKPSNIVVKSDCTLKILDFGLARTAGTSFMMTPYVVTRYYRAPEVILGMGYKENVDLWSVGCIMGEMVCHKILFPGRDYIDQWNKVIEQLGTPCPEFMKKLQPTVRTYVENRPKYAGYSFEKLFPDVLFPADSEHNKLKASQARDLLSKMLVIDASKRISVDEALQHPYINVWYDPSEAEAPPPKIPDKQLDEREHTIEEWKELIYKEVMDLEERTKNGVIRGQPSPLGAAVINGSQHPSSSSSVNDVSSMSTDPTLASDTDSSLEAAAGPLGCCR

[9] = biological target: Serine/threonine-protein kinase STK11 (Homo sapiens) (UniProt Q15831); assay: Activity of human LKB1 kinase at 1 uM
[10] = biological target: Serine/threonine-protein kinase 24 (Homo sapiens) (UniProt Q9Y6E0); assay: Activity of human MST3 kinase at 1 uM
[11] = biological target: Serine/threonine-protein kinase Nek3 (Homo sapiens) (UniProt P51956); assay: Activity of human NEK3 kinase at 1 uM
Chain of Serine/threonine-protein kinase Nek3 (Homo sapiens) (P51956 whole entry): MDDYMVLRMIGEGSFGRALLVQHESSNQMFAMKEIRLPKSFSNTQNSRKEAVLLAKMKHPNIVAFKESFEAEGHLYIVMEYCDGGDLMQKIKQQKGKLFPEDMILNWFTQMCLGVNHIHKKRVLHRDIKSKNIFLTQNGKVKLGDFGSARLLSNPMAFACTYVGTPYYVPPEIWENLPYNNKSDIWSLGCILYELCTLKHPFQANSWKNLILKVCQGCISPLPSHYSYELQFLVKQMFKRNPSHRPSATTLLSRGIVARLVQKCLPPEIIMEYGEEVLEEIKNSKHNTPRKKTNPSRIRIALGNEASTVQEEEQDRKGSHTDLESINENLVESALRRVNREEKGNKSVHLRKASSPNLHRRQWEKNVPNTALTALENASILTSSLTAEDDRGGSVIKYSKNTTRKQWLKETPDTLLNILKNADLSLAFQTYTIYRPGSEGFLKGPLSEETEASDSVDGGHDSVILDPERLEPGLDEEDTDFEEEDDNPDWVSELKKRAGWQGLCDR
How it was run: (§2)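 Single-point screen in a 226-kinase panel run by an outside service. Test compound at 1 μM with ATP at 10 μM in every assay. Other assay conditions are not given.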

[12] = biological target: Serine/threonine-protein kinase Nek7 (Homo sapiens) (UniProt Q8TDX7); assay: Activity of human NEK7 kinase at 1 uM; how it was run: as §2
Chain of Serine/threonine-protein kinase Nek7 (Homo sapiens) (Q8TDX7 whole entry, looked up): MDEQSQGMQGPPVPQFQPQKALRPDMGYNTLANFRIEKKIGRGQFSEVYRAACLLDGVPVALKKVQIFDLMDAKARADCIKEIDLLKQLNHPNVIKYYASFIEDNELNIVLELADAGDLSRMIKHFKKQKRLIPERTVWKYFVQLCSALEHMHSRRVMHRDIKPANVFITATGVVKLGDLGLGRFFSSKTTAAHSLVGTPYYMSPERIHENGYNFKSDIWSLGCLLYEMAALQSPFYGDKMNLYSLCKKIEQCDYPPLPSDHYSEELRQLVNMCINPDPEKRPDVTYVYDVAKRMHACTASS

[13] = biological target: Serine/threonine-protein kinase NLK (Homo sapiens) (UniProt Q9UBE8); assay: Activity of human NLK kinase at 1 uM; how it was run: as §2
[14] = biological target: Serine/threonine-protein kinase PAK 2 (Homo sapiens) (UniProt Q13177); assay: Activity of human PAK2 kinase at 1 uM; how it was run: as §2
[15] = biological target: Phosphatidylinositol 4,5-bisphosphate 3-kinase catalytic subunit gamma isoform (Homo sapiens) (UniProt P48736); assay: Activity of human PI 3-kinase gamma at 1 uM; how it was run: as §1
[16] = biological target: Protein kinase C alpha type (Homo sapiens) (UniProt P17252); assay: Activity of human PKCalpha kinase at 1 uM; how it was run: as §2
[17] = biological target: Protein kinase C beta type (Homo sapiens) (UniProt P05771); assay: Activity of human PKC-beta-2 kinase at 1 uM; how it was run: as §2
Chain of Protein kinase C beta type (Homo sapiens) (P05771 2-671 limits assumed): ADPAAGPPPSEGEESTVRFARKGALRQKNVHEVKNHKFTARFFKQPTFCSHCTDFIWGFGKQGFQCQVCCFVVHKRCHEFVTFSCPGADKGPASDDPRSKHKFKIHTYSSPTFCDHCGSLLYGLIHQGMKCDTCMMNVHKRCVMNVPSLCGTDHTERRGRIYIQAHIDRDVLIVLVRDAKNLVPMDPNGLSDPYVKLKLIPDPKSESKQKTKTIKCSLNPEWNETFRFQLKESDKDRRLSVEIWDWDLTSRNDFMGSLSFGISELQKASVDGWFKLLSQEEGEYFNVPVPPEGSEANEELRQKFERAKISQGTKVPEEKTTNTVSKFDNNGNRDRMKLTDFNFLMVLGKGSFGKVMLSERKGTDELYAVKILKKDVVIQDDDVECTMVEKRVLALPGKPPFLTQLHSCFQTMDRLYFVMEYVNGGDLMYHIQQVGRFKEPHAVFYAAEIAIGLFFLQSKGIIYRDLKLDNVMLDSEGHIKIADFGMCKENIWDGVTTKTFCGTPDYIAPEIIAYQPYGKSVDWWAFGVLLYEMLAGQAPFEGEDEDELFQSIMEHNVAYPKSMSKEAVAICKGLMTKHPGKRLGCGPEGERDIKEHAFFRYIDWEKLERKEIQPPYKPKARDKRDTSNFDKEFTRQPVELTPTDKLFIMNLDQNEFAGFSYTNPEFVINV

[18] = biological target: Protein kinase C theta type (Homo sapiens) (UniProt Q04759); assay: Activity of human PKCtheta kinase at 1 uM; how it was run: as §1
[19] = biological target: Rho-associated protein kinase 2 (Homo sapiens) (UniProt O75116); assay: Activity of human ROCK2 kinase at 1 uM; how it was run: as §2
[20] = biological target: Macrophage-stimulating protein receptor (Homo sapiens) (UniProt Q04912); assay: Activity of human Ron kinase at 1 uM; how it was run: as §2
[21] = biological target: Mitogen-activated protein kinase 13 (Homo sapiens) (UniProt O15264); assay: Activity of human SAPK4 kinase at 1 uM; how it was run: as §2
Chain of Mitogen-activated protein kinase 13 (Homo sapiens) (O15264 whole entry): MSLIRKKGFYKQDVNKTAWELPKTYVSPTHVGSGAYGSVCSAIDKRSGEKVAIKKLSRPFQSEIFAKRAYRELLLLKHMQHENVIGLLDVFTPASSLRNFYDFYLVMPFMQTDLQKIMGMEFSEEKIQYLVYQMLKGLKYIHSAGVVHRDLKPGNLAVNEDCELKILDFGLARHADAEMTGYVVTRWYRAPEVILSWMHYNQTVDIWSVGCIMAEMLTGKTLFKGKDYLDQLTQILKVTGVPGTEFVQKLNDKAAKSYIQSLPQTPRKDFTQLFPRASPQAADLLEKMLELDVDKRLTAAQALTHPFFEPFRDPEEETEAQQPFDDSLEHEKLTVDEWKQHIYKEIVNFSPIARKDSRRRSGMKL

[22] = biological target: Death-associated protein kinase 2 (Homo sapiens) (UniProt Q9UIK4); assay: Activity of human DAPK2 kinase at 1 uM; how it was run: as §1
[23] = biological target: Discoidin domain-containing receptor 2 (Homo sapiens) (UniProt Q16832); assay: Activity of human DDR2 kinase at 1 uM
Chain of Discoidin domain-containing receptor 2 (Homo sapiens) (Q16832 whole entry, the tested form may be a part): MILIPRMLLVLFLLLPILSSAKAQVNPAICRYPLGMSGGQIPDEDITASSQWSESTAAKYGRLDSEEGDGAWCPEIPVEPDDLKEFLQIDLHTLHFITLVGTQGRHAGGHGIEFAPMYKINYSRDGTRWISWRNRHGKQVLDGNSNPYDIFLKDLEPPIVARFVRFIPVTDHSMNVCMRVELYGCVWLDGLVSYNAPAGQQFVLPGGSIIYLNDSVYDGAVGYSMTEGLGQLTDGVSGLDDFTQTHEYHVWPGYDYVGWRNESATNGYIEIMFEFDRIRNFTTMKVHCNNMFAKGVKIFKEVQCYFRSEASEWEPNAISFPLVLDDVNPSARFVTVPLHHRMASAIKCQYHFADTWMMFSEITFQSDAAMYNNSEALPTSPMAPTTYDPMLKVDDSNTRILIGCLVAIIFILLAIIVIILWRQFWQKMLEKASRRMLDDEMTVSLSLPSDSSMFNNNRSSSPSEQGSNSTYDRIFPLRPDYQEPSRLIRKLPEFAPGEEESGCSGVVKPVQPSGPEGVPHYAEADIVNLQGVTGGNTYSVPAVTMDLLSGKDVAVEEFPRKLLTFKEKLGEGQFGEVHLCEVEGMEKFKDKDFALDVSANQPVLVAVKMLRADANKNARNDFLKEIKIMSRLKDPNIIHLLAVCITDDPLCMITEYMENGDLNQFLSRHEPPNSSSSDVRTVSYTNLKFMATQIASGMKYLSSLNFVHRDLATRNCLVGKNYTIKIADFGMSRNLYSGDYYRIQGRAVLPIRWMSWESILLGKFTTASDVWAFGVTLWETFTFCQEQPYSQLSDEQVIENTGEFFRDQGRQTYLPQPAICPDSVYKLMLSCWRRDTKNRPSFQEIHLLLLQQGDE

[24] = biological target: Serine/threonine-protein kinase 17A (Homo sapiens) (UniProt Q9UEE5); assay: Activity of human DRAK1 kinase at 1 uM; how it was run: as §1
[25] = biological target: Tyrosine-protein kinase Lck (Homo sapiens) (UniProt P06239); assay: Activity of human Lck kinase at 1 uM; how it was run: as §1
[26] = biological target: Serine/threonine-protein kinase WNK2 (Homo sapiens) (UniProt Q9Y3S1); assay: Activity of human WNK2 kinase at 1 uM
How it was run: (§3)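 Single-concentration screen across a 226-kinase panel run by an outside provider; test compound at 1 μM with 10 μM ATP in every assay. Other conditions not detailed.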

[27] = biological target: Tyrosine-protein kinase ABL2 (Mus musculus) (UniProt Q4JIM5); assay: Activity of mouse Arg kinase at 1 uM; how it was run: as §3
[28] = Inhibition of CDK2E by radioactive flashplate assay
[29] = biological target: Tyrosine-protein kinase Blk (Mus musculus) (UniProt P16277); assay: Activity of mouse Blk kinase at 1 uM; how it was run: as §3
[30] = biological target: CDK3/Cyclin E (Homo sapiens) (UniProt P24864+Q00526); assay: Activity of human CDK3/cyclin E kinase at 1 uM; assay type: protein-complex assay; how it was run: as §1
Homo sapiens = species: Homo sapiens; assay: Activity of human CDK5/p35 kinase at 1 uM
[31] = biological target: Cyclin-dependent kinase 7/ cyclin H (Homo sapiens) (UniProt P51946+P50613); assay: Activity of human CDK7/cyclin H/MAT1 kinase at 1 uM; assay type: protein-complex assay; how it was run: as §1
[32] = biological target: Casein kinase I isoform gamma-3 (Homo sapiens) (UniProt Q9Y6M4); assay: Activity of human CK1gamma3 kinase at 1 uM; how it was run: as §1
DLD-1 = assay: Antiproliferative activity against human DLD1 cells after 96 hrs by BrdU cell proliferation ELISA; assay type: functional, cell-based; conditions: DLD-1, 96 h
How it was run: (§4)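 BrdU incorporation proliferation assay on cultured human tumor lines; IC50 values derived from growth inhibition.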

MDA-MB-231 = assay: Antiproliferative activity against human MDAMB231 cells after 96 hrs by BrdU cell proliferation ELISA; assay type: functional, cell-based; conditions: MDA-MB-231, 96 h; how it was run: as §4
Mus musculus = assay: Toxicity in human HCT116 cells xenografted into athymic nude NCR nu/nu mouse assessed as decrease in body weight at 30 mg/kg, QD after 21 days; assay type: organism-based, HCT-116; design: dose 30 mg/kg; scale not given: the % may be the effect or the level left; conditions: in vivo, 504 h
How it was run: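 Female athymic nude NCR nu/nu mice were given HCT-116 cells (1 × 10^6) s.c. in the right flank. Drug in 10% hydroxypropyl-β-cyclodextrin/5% sodium bicarbonate was given orally (QD or BID) for 21 days. Body weight loss was recorded at the end of treatment, and neutrophil counts were also followed for the BID regimen.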

PC-3 [33] = assay: Cell cycle arrest in human PC3 cells by accumulation at G1 phase at 1 uM after 24 hrs by flow cytometry relative to control; assay type: functional
PC-3 [34] = assay: Cell cycle arrest in human PC3 cells by accumulation at >4N phase at 1 uM after 24 hrs by flow cytometry relative to control; assay type: functional
PC-3 [35] = assay: Cell cycle arrest in human PC3 cells by accumulation at G2/M phase at 4 uM after 24 hrs by flow cytometry relative to control; assay type: functional
How it was run: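 DNA content profiles by flow cytometry of PC-3 prostate tumor cells exposed to drug diluted in DMSO for 24 or 48 h. Phase distribution was compared with DMSO-treated control cells.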

PC-3 [36] = assay: Cell cycle arrest in human PC3 cells by accumulation at >4N phase at 4 uM after 24 hrs by flow cytometry relative to control; assay type: functional

Activity [1]: 80% | Activity [2]: 115% | Activity [3]: 36% | Activity [4]: 110% | Activity [5]: 88% | Activity [6]: 114% | Activity [7]: 100% | Activity [8]: 122% | Activity [9]: 101% | Activity [10]: 107% | Activity [11]: 95% | Activity [12]: 99% | Activity [13]: 104% | Activity [14]: 100% | Activity [15]: 106% | Activity [16]: 108% | Activity [17]: 100% | Activity [18]: 112% | Activity [19]: 100% | Activity [20]: 94% | Activity [21]: 87% | Activity [23]: 87% | Activity [24]: 60% | Activity [25]: 59% | Activity [26]: 109% | Activity [27]: 63% | IC50 [28]: > 100 µM | Activity [29]: 53% | Activity [30]: 105% | Activity (Homo sapiens): 100% | Activity [31]: 105% | Activity [32]: 113% | IC50 (DLD-1): 1430 nM | IC50 (MDA-MB-231): 740 nM
SMILES: O=C(O)c1ccc(Nc2ncc3c(n2)-c2ccc(Cl)cc2C(c2c(F)cccc2F)=NC3)cc1 [MLN-8054]
Activity [22]: 103% | Activity (Mus musculus): < 2% | Activity (PC-3 [33]): 36.1% | Activity (PC-3 [34]): 3.7% | Activity (PC-3 [35]): 58.8% | Activity (PC-3 [36]): 5%
